Screening data as filed in PubChem.
Most compounds without a hit are left out; they make up all but 2.1% or so of the library.
EWS-Fli block – EWS/Fli-driven NR0B1 reporter inhibitors, primary screen, A673 cells, NR0B1 luciferase, luminescence, MLPCN library; viability-normalised; inhibition, % at 12.6 µM; 350,000 tested, 0.67% active;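 active = mean inhibition of at least 50% after viability correction, with every replicate also passing that limit; inconclusive = mean reaches 50% but only one of two replicates passes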;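 also: firefly luciferase signal divided by Alamar Blue viability fluorescence both relative to DMSO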
FN deposition inh – inhibitors of fibronectin matrix deposition, primary screen, AH1F cells, Alexa488-fibronectin fluorescence, plate reader | AH1F fibroblasts, overnight | 350,000 tested, 0.086% active | inhibition, % at 12.6 µM | AID 743247, 2014;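 active = mean inhibition across replicates of 30% or more, regardless of how many single replicates reach that level; inconclusive = mean under 30% yet at least half of replicates reach 30%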
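test system = AH1F fibroblasts assembling fluorescent fibronectin matrix | quantity = 10000 AH1F cells per well | buffer or medium = DMEM plus 2% serum, read in PBS | doses = single dose, pinned | incubation = 1 h cell attachment, overnight exposure to compound and label | detection = fluorescence at 485 nm excitation, 525 nm emission | read-out basis = inhibition from reduced deposited-fibronectin fluorescence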
LMP1 NFkB inh – EBV LMP1-driven NF-kappaB luciferase reporter inhibitors, primary screen, cell-based, luminescence, single point; LMP1-induced NF-kappaB luciferase reporter cells; inhibition, % at 12.5 µM; 350,000 tested, 0.69% active; AID 504558, 2011; in the data active = inhibition above about 41%; inconclusive = no clear call, values can overlap the other calls
aSyn UTR inh – MLPCN primary screen, SNCA 5' untranslated region | inhibition, % (tested at 7.5 µM) | AID 1813, 2009 | 300,000 tested, 0.82% active | alpha-synuclein 5'UTR reporter, inhibitor activity; in the data active = inhibition above about 60%; inconclusive = no clear call, values can overlap the other calls;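 also: H4 neuroglioblastoma cells stably carrying SNCA 5'UTR luciferase fusion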
PAX8 reporter – inhibitors of PAX8-driven TPO luciferase reporter, primary screen, RMG-I cells, single concentration; SteadyGlo, 24 h; inhibition, % at 12.6 µM; 360,000 tested, 1.2% active; AID 652154, 2013;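 active = mean replicate inhibition at least 60% with every replicate also reaching 60%; inconclusive = only one of the two criteria is met; inactive = mean below 60% and not all replicates reaching 60%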;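 also: luciferase light reporting Pax8 driven TPO promoter activity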
Shn3 inh set2 – reduction of Shn3 3'UTR firefly luciferase signal, primary screen, Schnurri-3 inhibitor project, cell-based, Clone20 osteoblasts, set 2 | Clone20 osteoblast Shn3 3'UTR firefly luciferase, 24 h | inhibition, % at 12.5 µM | 360,000 tested, 0.52% active;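 active = mean inhibition of at least 75% with every replicate also reaching 75%; inconclusive = mean inhibition at least 75% but some replicate below; inactive = mean inhibition below 75%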
Of the large screens only hits and unclear results are named; the others gave an inactive call; ! = not confirmed by another sample.

COCC(=O)N[C@H]1C=C[C@H](CC(=O)NCc2ccc(Cl)cc2)O[C@H]1CO	none (no result: LMP1 NFkB inh, aSyn UTR inh, Shn3 inh set2)
O=C(C[C@@H]1CC[C@@H]2[C@H](COC[C@H](O)CN2C(=O)C2CC2)O1)NCc1ccccc1Cl	none (no result: LMP1 NFkB inh, aSyn UTR inh, Shn3 inh set2)
Cc1cc(SCC(=O)c2cccs2)nc2c(C)cccc12	none (no result: EWS-Fli block, FN deposition inh, PAX8 reporter)
N#C[C@@H]1[C@H](c2ccc(C#CC3CCCC3)cc2)[C@H](CO)N1C(=O)Nc1ccc(F)cc1	PAX8 reporter 85 (no result: LMP1 NFkB inh, aSyn UTR inh, Shn3 inh set2)
Cc1ccc(S(=O)(=O)Nc2ccc3c(c2)C(=O)N([C@H](C)CO)C[C@@H](C)[C@H](CN(C)C(=O)Nc2cccc4ccccc24)OCCCC[C@@H](C)O3)cc1	PAX8 reporter 78.6 (no result: LMP1 NFkB inh, aSyn UTR inh, Shn3 inh set2)
COC(=O)CSc1ncnc2c1sc1nc3c(cc12)COC(C)(C)C3	LMP1 NFkB inh 51.3 (no result: FN deposition inh)
O=C(C1CC1)N1C[C@@H]2N[C@H](C1)C2c1ccc(-c2cccc(F)c2)cc1 (stereo partly specified)	PAX8 reporter 82.7! (no result: LMP1 NFkB inh, aSyn UTR inh, Shn3 inh set2)
CC1OC(CC(=O)O)CC2=C1C(=O)c1c(O)cccc1C2=O (stereo unspecified)	FN deposition inh 59.2, LMP1 NFkB inh 88.1, PAX8 reporter 130.3, Shn3 inh set2 99.1 (no result: aSyn UTR inh)
Cn1ccnc1SCc1nc2c(cnn2-c2ccccc2)c(=O)[nH]1	PAX8 reporter 140
C[C@@H]1CN([C@H](C)CO)C(=O)c2cc(Br)cnc2O[C@H]1CN(C)Cc1ccncc1	none (no result: LMP1 NFkB inh, aSyn UTR inh, PAX8 reporter, Shn3 inh set2)
Cc1ccc(NC(=O)Cn2ncc(Cl)c(Cl)c2=O)cc1S(=O)(=O)N1CCCCC1	EWS-Fli block inconclusive, PAX8 reporter 90 (no result: aSyn UTR inh)
C[C@@H]1CCc2cnnn2COC[C@H](Cc2ccccc2)NC1=O	none (no result: EWS-Fli block, LMP1 NFkB inh, aSyn UTR inh, PAX8 reporter, Shn3 inh set2)
C[C@@H]1CCCCO[C@H](CN(C)C(=O)Nc2cccc3ccccc23)[C@H](C)CN([C@@H](C)CO)C(=O)c2cc(NS(=O)(=O)c3ccc(Cl)cc3)ccc2O1	PAX8 reporter 75.7 (no result: LMP1 NFkB inh, aSyn UTR inh, Shn3 inh set2)
CO[C@H]1CN(C)C(=O)c2cc(NS(=O)(=O)c3cn(C)cn3)ccc2OC[C@H](C)N(C)C[C@H]1C	none (no result: LMP1 NFkB inh, aSyn UTR inh, Shn3 inh set2)
CCOC(=O)c1c(C)n(-c2ccc(C)cc2)c2ccc(OCC(O)CNCC3CCCO3)cc12 (stereo unspecified)	aSyn UTR inh 75.5 (no result: EWS-Fli block, FN deposition inh, PAX8 reporter)
CC(=O)Cn1ncc(Br)c(Br)c1=O	PAX8 reporter 84, Shn3 inh set2 97
CCCCCCCCOC(=O)c1c(CSC(=N)N)n(C)c2cc(Br)c(OC(C)=O)cc12	aSyn UTR inh inconclusive (no result: LMP1 NFkB inh)
CC(C)(C)C(=O)Cn1ncc(N2CCCC2)c(Br)c1=O	none (no result: EWS-Fli block, FN deposition inh, PAX8 reporter)
CCN1CCN(C(=O)/C=C/c2ccc(C(C)C)cc2)CC1	none
Cc1ccc2nc(-c3cccc(N)c3)oc2c1	EWS-Fli block 59 (no result: FN deposition inh, PAX8 reporter)
CC(C)n1cc(/C=C/c2cc[n+](C)cc2)c2ccccc21	PAX8 reporter 83
CC(=O)c1sc2c(c1OC(=O)c1ccc(Cl)cc1)c(=O)n(-c1ccccc1)c(=S)n2-c1ccccc1	none (no result: FN deposition inh, aSyn UTR inh)
Cc1ccccc1CSc1nnc([C@@H]2CCCN2)o1	LMP1 NFkB inh 53.5
COCC(=O)Nc1ccc2c(c1)C(=O)N(C)[C@H]1CC[C@H](CC(=O)N3CCc4ccccc4C3)O[C@H]1CO2	none (no result: LMP1 NFkB inh, aSyn UTR inh, Shn3 inh set2)
Nc1nc(N)nc(-c2cc(C(F)(F)F)ccc2Cl)n1	none (no result: aSyn UTR inh)
O=P(CCCCCCCCCP(=O)(c1ccccc1)c1ccccc1)(c1ccccc1)c1ccccc1	PAX8 reporter 80, Shn3 inh set2 88 (no result: EWS-Fli block)
C[C@H](CO)N1C[C@H](C)[C@@H](CN(C)C)Oc2ccc(NC(=O)CCCN(C)C)cc2CC1=O	none (no result: LMP1 NFkB inh, aSyn UTR inh, Shn3 inh set2)
CC(=O)Nc1ccc2c(c1)C(=O)N(C)C[C@H](C)[C@H](CN(C)C(C)=O)O2	none (no result: EWS-Fli block, LMP1 NFkB inh, aSyn UTR inh, PAX8 reporter, Shn3 inh set2)
CC1(C)Cc2nc3sc4c(N(CCO)CCO)ncnc4c3cc2CO1	none (no result: EWS-Fli block, FN deposition inh, PAX8 reporter)
COc1cccc(-c2ccc(C3[C@@H]4CN(C(=O)c5cnccn5)C[C@H]3N4)cc2)c1 (stereo partly specified)	EWS-Fli block 52.2! (no result: LMP1 NFkB inh, aSyn UTR inh, Shn3 inh set2)
CC(=O)c1ccc(Nc2c3c(nc4ccccc24)CCCC3)cc1	EWS-Fli block 71
C[C@@H]1CN([C@@H](C)CO)C(=O)Cc2cc(NS(=O)(=O)c3cn(C)cn3)ccc2O[C@@H]1CN(C)C(=O)NC1CCCCC1	none (no result: LMP1 NFkB inh, aSyn UTR inh, Shn3 inh set2)
CN(C)C(=O)C[C@H]1CC[C@H]2[C@@H](COc3ccc(NS(=O)(=O)c4cccc(F)c4)cc3C(=O)N2C)O1	none (no result: LMP1 NFkB inh, aSyn UTR inh, Shn3 inh set2)
